A selection: hits, their analogues and other compounds. The true share with any hit is near 2.6%.
Vif imaging: HIV Vif self-association inhibitors, primary screen, imaging, HEK293T, single point. inhibition, % at 7.49 µM. AID 602346, 2012. HEK293T cells, Vif self-association by quenched fluorescence, 24 h. hit rate 0.35% among 340,000; in the data active = inhibition above about 50%, passing the limit was not always enough; inconclusive = no clear call, values can overlap the other calls; inactive = below about 31%
FN deposit inh: inhibitors of fibronectin matrix deposition, primary screen, AH1F cells, Alexa488-fibronectin fluorescence, plate reader; AH1F fibroblasts, overnight; inhibition, % at 12.6 µM; hit rate 0.086% among 350,000;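 active = mean inhibition across replicates of 30% or more, regardless of how many single replicates reach that level; inconclusive = mean under 30% yet at least half of replicates reach 30%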
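Material – AH1F fibroblast monolayer, labelled fibronectin deposition · Reagent – labelled fibronectin 24 nM · Timing – 1 h adhesion, overnight exposure · Measured by – fluorescence at 485 nm excitation, 525 nm emission · Read-out – inhibition of fibronectin deposition signal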
Env fusion inh: inhibitors of HIV-1 Env-driven cell-cell fusion, primary screen, HeLa-JRFL effector, CEM21 target cells, luciferase; AID 651610, 2012; inhibition, % at 12.3 µM; hit rate 1.1% among 360,000;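 active = mean replicate inhibition score of at least 50 and every replicate individually at or above 50; inconclusive = only one of the two criteria met; inactive = mean below 50 and not all replicates reaching 50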
rRNA inh HTS: reduced GFP signal of wild-type E. coli, primary screen, bacterial rRNA inhibitor project, GFP/RFP fluorescence, OD600, single point; E. coli WT GFP vs humanized-ribosome RFP mutants, 24 h; hits give low values; DMSO median 0, no signal -100; GFP signal change (wild-type ribosome), % (no concentration beside the values); hit rate 1.6% among 350,000; AID 720706, 2013;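 active = significant combined selectivity score with lowered wild-type GFP, culture density cut under 30%, mutant RFP and density less affected; inactive = any of these conditions unmet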
miR122 inh: miR-122 Renilla sensor signal increase in Huh7, primary screen, miR-122 inhibitor project, cell-based, single point, plate reader. hit rate 0.3% among 340,000. activation (reporter increase), % at 12.5 µM. Huh7 miR-122 Renilla luciferase sensor, 48 h; neutral wells = 0, positive control = 100;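 active = mean replicate activation score at least 90 and every replicate individually at or above 90; inconclusive = only one of the two criteria met; inactive = neither criterion met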;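 also: higher luciferase means less miR-122 activity so hits act as miR-122 inhibitors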
S100A4 MyoIIA: inhibitors of S100A4-myosin IIA peptide binding, primary screen, biochemical, fluorescence polarization, TAMRA-MyoIIA peptide; Protein S100-A4 (Homo sapiens), P26447; inhibition, % at 10.7 µM; hit rate 0.14% among 360,000; AID 652163, 2013;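 active = mean inhibition of at least 70% across replicates, with every replicate also reaching that level; inconclusive = mean inhibition reaches 70% but some replicates fall short; inactive = mean inhibition below 70%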
Target sequence (P26447 whole entry, looked up): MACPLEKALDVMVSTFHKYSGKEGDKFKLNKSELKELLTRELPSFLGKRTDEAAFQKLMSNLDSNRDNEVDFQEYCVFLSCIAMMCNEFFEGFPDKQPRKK
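Material: S100A4 monomer protein / Buffer or medium: 50 mM HEPES pH 7.2, 10 mM CaCl2, 100 mM KCl / Times: 5 min incubation before reading / Benchmarks: neutral control DMSO, positive control TFP / Reagent: labelled myosin peptide probe, 5 nM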
Large screens that a line does not name were inactive; ! = not confirmed by another sample; [ ] = dose if it differs, or a comment.

C[C@@H]1CN([C@H](C)CO)S(=O)(=O)c2ccc(-c3cccc(F)c3)cc2O[C@@H]1CN(C)S(=O)(=O)c1ccc(F)cc1	Env fusion inh 56[16.7 µM] (no result: Vif imaging)
COc1ccc(C(=O)NNC(=O)c2ccccn2)cc1	Env fusion inh 62.0 (no result: miR122 inh)
O=C(NCCc1ccccc1)C1CCN(C(=O)Nc2ccccc2)CC1	none (no result: Env fusion inh)
O=S1(=O)N[C@H](Cc2ccccc2)COc2cccc(F)c21	Env fusion inh 57 (no result: Vif imaging, miR122 inh)
O=C(N/N=C/c1ccc[nH]1)c1ccc(COc2cccc3cccnc23)cc1	Env fusion inh 70.8
O=C1NCCN(Cc2cccc(Oc3ccccc3)c2)C1CC(=O)N1CCCCC1 (stereo not given)	Env fusion inh 71.7 (no result: Vif imaging, miR122 inh)
COc1ccccc1-c1ccc2c(c1)O[C@H](CN(C)S(=O)(=O)c1ccccc1)[C@H](C)CN([C@H](C)CO)S2(=O)=O	Env fusion inh 56[16.7 µM] (no result: Vif imaging)
CCN(Cc1ccccc1)S(=O)(=O)c1ccc2c(c1)NC(=O)CC(=O)N2	none (no result: miR122 inh)
COc1ccc(CN(C)C[C@@H]2OCCCC[C@@H](C)Oc3ccc(NC(=O)Nc4ccc(F)cc4)cc3C(=O)N([C@H](C)CO)C[C@H]2C)cc1	none (no result: Vif imaging, FN deposit inh)
O=C(c1ccc(Br)cc1)c1cc([N+](=O)[O-])ccc1N1CCCCC1	Vif imaging 62.8, miR122 inh 185.3 (no result: rRNA inh HTS, S100A4 MyoIIA)
CC12CCC(/C(=C/NNc3ccc([N+](=O)[O-])cc3[N+](=O)[O-])C1=O)C2(C)C (stereo not given)	rRNA inh HTS -23.2
Cc1ccc(C)c(S(=O)(=O)Nc2cc3c4c(c2)CC(=O)N4CCC3)c1	miR122 inh 163 (no result: FN deposit inh)
Cc1ccc(S(=O)(=O)N2CC[C@@H]3[C@H](CO)Nc4ccc(-c5ccccc5F)cc4[C@@H]32)cc1	none (no result: Vif imaging, Env fusion inh)
CCCC#Cc1ccc2c(c1)O[C@@H](CN(C)C(=O)NC(C)C)[C@@H](C)CN([C@H](C)CO)S2(=O)=O	none (no result: Vif imaging)
Cc1ccc(Cc2c(-c3ccc(C)cc3)nc3ccc(Cl)cn23)cc1	none
C=CCn1c(SCC(=O)NCc2ccco2)nc2sc3c(c2c1=O)CCC3	Env fusion inh 65 (no result: rRNA inh HTS, S100A4 MyoIIA)
CC(=O)N1[C@H](CNC(=O)C2CC2)[C@@H](c2ccc(-c3ccccc3)cc2)[C@@H]1CO	miR122 inh 200[16.7 µM] (no result: Vif imaging, Env fusion inh)
O=C(N[C@H]1CC[C@H](CCNS(=O)(=O)c2ccc(Cl)cc2)O[C@@H]1CO)c1cccc(F)c1	rRNA inh HTS -25! (no result: Vif imaging, miR122 inh)
C[C@@H]1CN([C@@H](C)CO)S(=O)(=O)c2ccc(Br)cc2O[C@@H]1CN(C)Cc1ccncc1	S100A4 MyoIIA 111.2 (no result: Vif imaging)
Nc1nonc1/C(=N/O)N1CCCC1	none (no result: rRNA inh HTS, S100A4 MyoIIA)
COc1ccc(C(=O)NCCc2ccccn2)cc1S(=O)(=O)Nc1ccc(Br)cc1	rRNA inh HTS -20 (no result: Env fusion inh, miR122 inh)
CC(Sc1nc2cc([N+](=O)[O-])ccc2n1-c1ccc(F)cc1)C(=O)NCc1ccc2c(c1)OCO2 (stereo not given)	Env fusion inh 94 (no result: rRNA inh HTS, S100A4 MyoIIA)
O=C(N/N=C/c1ccccc1C(F)(F)F)c1ccc2nc[nH]c2c1	rRNA inh HTS -25
CC(C)NC(=O)N[C@@H]1C=C[C@@H](CC(=O)NCCCN(C)C)O[C@H]1CO	none (no result: Vif imaging)
CCCNC(=O)N1CC2(CCN(C(=O)c3cnccn3)CC2)c2c([nH]c3cc(OC)ccc23)[C@@H]1CO	none (no result: Vif imaging, FN deposit inh, Env fusion inh, miR122 inh)
O=C(CCCN1C(=O)/C(=C\c2cccc(Br)c2)SC1=S)Nc1ccc(C(=O)O)cc1	Vif imaging 77 (no result: Env fusion inh)
CC(C)CC(COCc1cccc(Cl)c1)N1CCN(C(=O)c2ccc(C(F)(F)F)cc2)CCC1=O (stereo not given)	Env fusion inh 59
Cc1ccc(C(=O)NNC(=O)Cn2nnc3ccccc32)cc1	rRNA inh HTS -31
CC(C)C1CC(N(C)C)=CC(=S)N1 (stereo not given)	Env fusion inh 58 (no result: Vif imaging, miR122 inh)
O=C(c1cccc(F)c1)N1CC[C@H]2[C@H](CO)Nc3ccc(-c4ccccc4)cc3[C@H]21	none (no result: Vif imaging, Env fusion inh, miR122 inh)
CC(C)n1nnnc1C1c2ccccc2C(=O)N1CCc1ccccc1F (stereo not given)	none (no result: Vif imaging, FN deposit inh, miR122 inh)
CC1=NC(=O)C(N=Nc2ccccc2)N1c1ccccc1 (stereo not given)	none (no result: FN deposit inh, Env fusion inh, rRNA inh HTS, S100A4 MyoIIA)
COCC(=O)N1CCC2(CC1)CN(C(=O)NC1CCCC1)[C@H](CO)c1c2c2ccc(OC)cc2n1C	none (no result: Vif imaging, FN deposit inh, Env fusion inh, miR122 inh)
CO[C@H]1CN(C)C(=O)c2ccc(NC(=O)Nc3ccccc3F)cc2OC[C@@H](C)NC[C@H]1C	none (no result: Vif imaging)
Cc1ccccc1S(=O)(=O)NCC[C@@H]1CC[C@@H](NC(=O)C2CCC2)[C@@H](CO)O1	none (no result: Vif imaging, FN deposit inh, miR122 inh)
COc1ccccc1NC(=O)Cn1cc(C(=O)C(=O)N2CCOCC2)c2ccccc21	none
CCOC(=O)c1c(NC(=O)C(C)N2CCN(C(=O)c3ccco3)CC2)sc2c1CCCC2 (stereo not given)	Env fusion inh 56 (no result: rRNA inh HTS, S100A4 MyoIIA)
CCCNC(=O)N1CC2(CCN(C(=O)COC)CC2)c2c(n(C)c3cc(OC)ccc23)[C@H]1CO	none (no result: Vif imaging, FN deposit inh, Env fusion inh, miR122 inh, S100A4 MyoIIA)
O=C(C[C@@H]1C=C[C@@H](NC(=O)c2ccccc2)[C@@H](CO)O1)NCCc1ccncc1	none (no result: Vif imaging, miR122 inh)
CCOc1ccc(NS(=O)(=O)c2ccc(OCC)c3ncccc23)cc1	miR122 inh 139 (no result: FN deposit inh, rRNA inh HTS, S100A4 MyoIIA)
C[C@H](CO)N1C[C@H](C)[C@@H](CN(C)C(=O)Nc2cccc3ccccc23)Oc2ccc(NS(=O)(=O)c3cccs3)cc2CC1=O	none (no result: Vif imaging, FN deposit inh, S100A4 MyoIIA)
CNC[C@H]1Oc2ccc(NS(C)(=O)=O)cc2CC(=O)N(C)C[C@H]1C	none (no result: Vif imaging, Env fusion inh, miR122 inh, S100A4 MyoIIA)
Cc1ccc(C(=O)NCCC2=CCCCC2)cc1S(=O)(=O)N1CCCCC1	none (no result: miR122 inh)
O=C(NC[C@@H]1N[C@@H](CO)[C@H]1c1ccccc1)C1CCCC1	none (no result: Vif imaging, FN deposit inh, Env fusion inh)
CC(=O)N(C)C[C@H]1[C@H](c2ccc(-c3cccnc3)cc2)[C@@H](CO)N1C(=O)C1CC1	miR122 inh 125[16.7 µM] (no result: Vif imaging, Env fusion inh)
